Data published in publication PMC7867784 (Translational Lung Cancer Research, 2021).
“And” between values parts separate entries of the source, which are not always exact repeats. Equal entries are not always repeated. Where two headings read alike, the source gives them in different places.

Assays:
[1] = system: RET-fusion positive NSCLC cells; settings: cited from earlier work
RET-rearranged NSCLC [2] = settings: 600 mg BID, non-Japanese RET rearrangement NSCLC, out of 8 patients; cited from earlier work
[3] = cited from earlier work; for Cmax: AF-002JG study; for AUC0-10: global study
RET-rearranged NSCLC [4] = assay: ALL-RET phase 1/2 trial: antitumor efficacy; assay type: in vivo, human
Procedure, shortened: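 Patients with RET-rearranged NSCLC confirmed by at least 2 of 3 methods (multiplex RT-PCR, break-apart FISH, targeted NGS), previously treated with ≥1 chemotherapy regimen, ECOG PS 0–2, with measurable lesions. The test compound was given BID in 21-day cycles until respite, dose reduction or discontinuation criteria were met. Response was assessed by RECIST v1.1 on central review. DCR was defined as CR+PR+SD lasting at least 8 weeks.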

[5] = 450 mg BID, 25 RET-TKI-naïve patients
[6] = 450 mg BID, RET-TKI-naïve (n=25)
[7] = 450 mg BID, of 25 RET-TKI-naïve patients

Q: What does the source list for `CCc1cc2c(cc1N1CCC(N3CCOCC3)CC1)C(C)(C)c1[nH]c3cc(C#N)ccc3c1C2=O` [alectinib]?
A: growth of RET-rearranged tumor cells ([1]; in vitro and in vivo, pre-clinical studies): inhibit the growth; IC50 ([1]; read-out: IC50 in RET-fusion positive NSCLC cells): < 300 nM; patients with PR (RET-rearranged NSCLC [2]): 4; Cmax ([3]; 460 mg BID): 618 ± 165 ng/mL; AUC0-10 ([3]; 460 mg BID): 4,980±1,340 ng·h/mL; Cmax ([3]; 600 mg BID): 676 ± 186 ng/mL; AUC0-10 ([3]; 600 mg BID): 5,400±1,400 ng·h/mL; patients who could continue treatment for more than 1 year (RET-rearranged NSCLC [4]; 450 mg BID): 5; DCR (disease control rate, at 8 weeks) (RET-rearranged NSCLC [4]; [5]): 52%; patients with disease stabilization for more than 1 year (RET-rearranged NSCLC [4]; [5]): 5; patients with disease stabilization for more than 1 year, percent (RET-rearranged NSCLC [4]; [5]): 20%; ORR (objective/overall response rate) (RET-rearranged NSCLC [4]; 450 mg BID, 25 RET-TKI-naïve patients, central review): 4%; median PFS (RET-rearranged NSCLC [4]; 450 mg BID, 25 RET-TKI-naïve patients, 95% CI 2.0–5.4): 3.4 months; median OS (RET-rearranged NSCLC [4]; 450 mg BID, 25 RET-TKI-naïve patients, 95% CI 5.4–NE): 19.0 months and 19 months; Best overall response NE (not evaluated), % (RET-rearranged NSCLC [4]; [6]): 8%; Best overall response PD, % (RET-rearranged NSCLC [4]; [6]): 40%; Best overall response PR, % (RET-rearranged NSCLC [4]; [6]): 4%; Best overall response SD, % (RET-rearranged NSCLC [4]; [6]): 48%; patients with disease control at 8 weeks (RET-rearranged NSCLC [4]; [7]): 13; patients with objective response (RET-rearranged NSCLC [4]; [7]): 1; treatment duration of the patient who showed PR (RET-rearranged NSCLC [4]; one patient with KIF5B-RET, phase 2, 450 mg BID): ~2 years; activity against RET-rearranged NSCLC (conclusion) (RET-rearranged NSCLC [4]; phase 1/2, Japanese patients): limited activity
